Compound activity deposited in PubChem BioAssay by several laboratories.
An excerpt weighted towards active compounds, which were near 1.4% of everything screened.
m-calpain inh: blocks pig calpain II enzyme activity; purified calpain II, fluorogenic peptide substrate, 30 min; inhibition, % at 16 µM; hit rate 0.37% among 220,000; AID 1236;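 active means inhibition above about 50%, limit read from the data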
Thrombin inh: blocks human thrombin protease activity; inhibition, % at 5 µM; alpha-thrombin, Boc-VPR-AMC fluorogenic substrate cleavage; AID 1046; hit rate 0.26% among 220,000; P00734;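 active means inhibition at or above 40%; inactive means inhibition below 40%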
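Test system: human alpha-thrombin; medium: pH 7.5 Tris-saline with Tween 20; times: reaction at room temperature; signal: AMC fluorescence at 355 nm excitation and 460 nm emission; also added: Boc-VPR-AMC substrate, 15 µM final; dosing: one concentration per compound, 5 µM, with 0.2% DMSO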
FXIa inh: factor XIa (human) inhibition | P03951 | purified FXIa, Boc-Glu-Ala-Arg-AMC fluorogenic substrate | inhibition, % at 5 µM | hit rate 0.14% among 220,000;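 active means inhibition of at least 40%; inactive means inhibition below 40%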;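 further: fluorescence of freed AMC excited at 355 nm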
FXIIa inh: blocks human coagulation factor XIIa protease activity; P00748; purified FXIIa, Boc-QGR-AMC fluorogenic substrate, 2 h; inhibition, % at 5 µM; hit rate 0.3% among 220,000; AID 800; in the data active means inhibition above about 40%
hK5 inh: blocks human kallikrein 5 protease activity | recombinant hK5, fluorogenic AMC substrate cleavage | AID 873 | hit rate 0.59% among 210,000 | Q9Y337 | inhibition, % at 5 µM;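 active means inhibition of 40% or more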
Target sequence (Q9Y337 67-293 limits assumed): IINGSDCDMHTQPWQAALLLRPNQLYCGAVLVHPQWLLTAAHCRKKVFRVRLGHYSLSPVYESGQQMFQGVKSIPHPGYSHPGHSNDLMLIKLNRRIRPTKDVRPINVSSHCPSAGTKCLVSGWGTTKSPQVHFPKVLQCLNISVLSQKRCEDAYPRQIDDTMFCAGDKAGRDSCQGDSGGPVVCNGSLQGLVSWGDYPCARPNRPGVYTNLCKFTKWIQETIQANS
A number is an active result; n = inactive; x = not tested or not shown.

SMILES | m-calpain inh | Thrombin inh | FXIa inh | FXIIa inh | hK5 inh
C/C(=N/Oc1nc(C)cc(C)n1)c1ccc(Br)cc1 | n | n | n | n | 41
S=c1[nH]nc(COc2ccccc2)n1Cc1ccccc1 | n | n | n | n | n
O=C(c1nc2ccccc2s1)N1CCN(c2ccccn2)CC1 | n | 44.9 | n | n | n
COC(=O)C1=C(C(=O)OC)[C@@H]2N(C)c3ccccc3[C@@]23C[C@@H](C(=O)OC)N(C(=O)c2ccc(Br)cc2)C3=N1 | n | n | n | n | n
CC1=NN(C(C#N)c2ccc([N+](=O)[O-])cc2)C(C)(C)C1 (stereo unspecified) | n | n | 50 | n | 57
Nc1cc(S(=O)(=O)N2CCCCC2)ccc1Oc1ccccc1 | 50.7 | n | n | n | n
CC(C)C[C@H](NC(=O)c1nc[nH]c1C(=O)NCCCCCNC(=O)OC(C)(C)C)C(=O)OC(C)(C)C | 51 | n | n | n | n
O=C(COC(=O)c1ccc(Br)o1)Nc1ccc(S(=O)(=O)N2CCCC2)cc1 | n | n | n | n | n
O=C(COc1ccccc1)Nc1ccc(S(=O)(=O)N2CCCC2)cc1 | n | n | n | n | n
NC(=O)c1ccsc1NC(=O)Cc1ccc([N+](=O)[O-])cc1 | n | n | n | n | n
COc1ccc(OC)c(NC(=O)CSc2nc3ccccc3c3nc4ccccc4n23)c1 | 69.5 | n | n | n | n
Cc1ccc(S(=O)(=O)n2nc(C)cc2C)cc1 | n | n | n | n | 43
CC(=O)c1sc(NC(=O)COc2ccc(Cl)cc2C)nc1C | n | n | n | 71 | 59
CCNC(=O)CC1C(=O)N(CC)C(=S)N1NC(=O)c1cccnc1 (stereo unspecified) | n | n | n | n | n
CC1=C(C(=O)Nc2ccc(C)cc2)C(c2ccc(C)o2)C2=C(CC(C)(C)CC2=O)N1 (stereo unspecified) | n | n | n | 45 | n
COc1cc(N2CCCC2)c(OC)cc1/C=C(/C#N)c1ccc(Br)cc1 | n | n | n | n | 50
S=c1[nH]nc(-c2ccncc2)n1/N=C/c1cccc(Cl)c1 | n | n | n | n | n
COc1ccc2cc(C(=O)Nc3ccc(S(N)(=O)=O)cc3)sc(=O)c2c1OC | n | n | n | n | n
CS(=O)(=O)N(CC(=O)NCc1ccccc1)Cc1ccc(Cl)cc1 | n | n | n | n | n
CCOc1ccccc1CN1CCN(CC2=Cc3cc(OC)ccc3OC2)CC1CCO (stereo unspecified) | n | n | n | n | n
O=C1CC(Nc2ccc(N3CCOCC3)cc2)C(=O)N1c1ccccc1F (stereo unspecified) | n | n | n | n | n
O=C(O)CCC(=O)Nc1nnc(C(F)(F)F)s1 | n | n | n | n | 43.4
COc1ccc(O)c(/C=N/NC(=O)c2cc(=O)[nH]c3ccccc23)c1 | n | n | n | 66 | n
CC(C)c1onc(C(=O)Nc2cccnc2Cl)c1[N+](=O)[O-] | 55.7 | n | n | n | x
CC(C)Cn1c(N)c(C(=O)COC(=O)c2ccc(F)cc2)c(=O)n(C)c1=O | 53.0 | n | n | n | n
SMILES | m-calpain inh | Thrombin inh | FXIa inh | FXIIa inh | hK5 inh
COc1ccc(C2N(c3ccc4c(c3)OCCO4)C(=O)C2(F)F)cc1OC (stereo unspecified) | n | n | n | n | n
CCOc1ccc(NS(=O)(=O)c2ccc(NC(=S)NC(=O)CC(C)C)cc2)cc1 | 52 | n | n | n | n
Cc1ccc(NC(=O)c2noc(C(C)C)c2[N+](=O)[O-])cc1 | 58.2 | n | n | n | x
CCCCc1nc2ccccc2c(NC(=O)CNC(C)(C)C)c1CCC | n | 42.2 | n | n | n
CC1=NN(C(C#N)c2ccc(F)cc2)C(C)(C)C1 (stereo unspecified) | n | n | n | n | x
CC(C)(C)c1ccc(Cn2nnc3c(=O)[nH]c(C4CCN(C(=O)Cc5cccs5)CC4)nc32)cc1 | n | n | n | n | 118
CCCNC(=O)C1CN(S(=O)(=O)c2ccccc2)CCN1S(=O)(=O)c1ccccc1 (stereo unspecified) | n | n | n | n | n
CCCOC(=O)Cn1c(=O)c2cc3c(=O)n(CC(=O)OCCC)c(=O)c3cc2c1=O | n | n | n | n | n
CCC(=O)Nc1ccc(S(=O)(=O)Nc2ccc(Cl)nn2)cc1 | n | n | n | n | n
CCCc1nc2ccccc2c(C(=O)OCC(=O)N2CCc3ccccc32)c1CC | n | n | n | n | 58
Cc1cccc(NC(=O)Nc2ccc3c(c2)N(C)C(=O)CS3)n1 | n | n | n | n | 58.5
Cc1ccc(NC(=O)CSc2nnc(-c3ccc(S(=O)(=O)N4CCOCC4)cc3)n2C)cc1 | n | n | n | n | n
NC(=O)c1ccc(NC(=O)COC(=O)/C=C/c2ccc3c(c2)OCO3)cc1 | n | n | n | n | 57
O=C(OCc1csc(-c2ccccc2)n1)c1ccc(O)cc1 | n | n | n | n | n
CCOC(=O)c1cnc(-c2ccccc2)nc1Oc1ccc(Cl)c(Cl)c1 | n | n | n | n | 65
O=C(NNc1cc(Cl)ccc1Cl)c1c(F)cccc1Cl | n | n | n | 42.3 | n
O=C(c1nc2ccccc2s1)N1CCSCC1 | n | n | n | n | n
COc1ccc(C(=O)Nc2ccc(S(=O)(=O)NC(C)(C)C)cc2)cc1[N+](=O)[O-] | 53.6 | n | n | n | n
N/C(=N/S(=O)(=O)c1ccccc1)c1cccc([N+](=O)[O-])c1 | n | n | n | n | x
COc1cc(C(=O)N[C@H](C(=O)NC2CCCCCC2)C(C)C)cc(OC)c1OC | n | n | n | n | 44.2
COC(=O)c1nc(NC(=O)c2ccccc2Cl)n[nH]1 | n | x | n | 82 | 48
COCCn1cc(C(=O)c2ccccc2OCC(=O)Nc2cc(C)on2)cc(C#N)c1=O | n | n | n | n | 42
Nc1c(C(=O)c2ccccc2)oc2ccccc12 | n | n | n | n | n
COc1ccc(C2OC(=O)C(C)(C)C(=O)C2(C)C)cc1OC (stereo unspecified) | n | n | n | n | n
O=c1oc(-c2cccs2)nc2ccccc12 | n | n | n | n | n
SMILES | m-calpain inh | Thrombin inh | FXIa inh | FXIIa inh | hK5 inh
Cn1c(N)c(C(=O)COC(=O)CCCc2nc3ccccc3s2)c(=O)n(C)c1=O | 51 | n | n | n | n
O=C(COC(=O)c1cc(Cl)ccc1[N+](=O)[O-])NCc1ccc(Cl)cc1Cl | 57 | n | n | n | n
Cc1ccc(/C=N/Nc2cc(C)nc(NCc3ccccc3)n2)cc1 | n | n | n | n | n
COc1ccc(/C=N/n2cnnc2)cc1Br | n | n | n | n | n
COc1ccccc1-n1cnc2cc(NCc3cccs3)ccc21 | n | n | n | n | n
COc1ccc(CN2CCN(C(=O)C3CCC(CNS(=O)(=O)c4ccccc4)CC3)CC2)c(OC)c1OC (stereo unspecified) | n | n | n | 101 | n
Oc1cccc(NC(=S)N=Nc2c(O)[nH]c3ccccc23)c1 | n | n | n | n | 78
O=C(c1cc(Cl)nc2ccccc12)N1CCc2ccccc2C1 | n | n | 42 | n | n
Cc1cc(Nc2ccccc2)n(-c2ccccc2)n1 | n | n | n | n | n
O=C(Nc1ccc(S(=O)(=O)NCc2cccnc2)cc1)c1ccco1 | n | n | n | n | n
Cn1c(N)c(C(=O)COC(=O)C2CCCCC2)c(=O)n(C)c1=O | 89 | n | n | n | n
C/C(=N/Oc1nc(C)cc(C)n1)c1ccc(Cl)cc1Cl | n | n | n | n | n
Clc1ccc(-c2nnc(COc3ncnc4sccc34)o2)cc1 | n | n | n | n | n
COc1ccc(C2=CC(c3ccc(OC)c(OC)c3)NC(=S)N2)cc1 (stereo unspecified) | n | n | n | n | n
O=c1[nH]nc(Cc2ccc(Cl)cc2)c2ccccc12 | n | n | n | n | 54
